From ChEMBL document CHEMBL1157466, “Antifouling activity of meroditerpenoids from the marine brown alga Halidrys siliquosa” (J Nat Prod, 2008)
In brackets after ≈: the same amount, converted by molar mass.

Assays:
[1] = Toxicity against Balanus amphitrite stage 2 nauplii after 24 hrs; type: organism-based; conditions: amphibalanus amphitrite, in vivo
Procedure, shortened: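 Ten to fifteen stage-II barnacle nauplii per well in 2 mL solution; compounds at 0.5, 1, 2.5, 5, 10, 25, 50 and 100 µg/mL; six replicates per treatment and control. Swimming and dead nauplii counted after 24 h exposure; LC50 is the concentration giving 50% mortality relative to control, derived from the dose-response data.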

[2] = system: Amphibalanus amphitrite; experiment: Antifouling activity in Balanus amphitrite assessed as inhibition of cyprid larvae settlement after 24 hrs; type: functional, organism-based
Procedure, shortened: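 Cyprids obtained by filtration 4 days after larval release from field-collected adults. 10–15 cyprids per well in 2 mL seawater containing compound at 0.5–100 µg/mL (0.5, 1, 2.5, 5, 10, 25, 50, 100). Kept in darkness at 28 °C for 24 h, six replicates. Larvae scored as dead, settled or swimming under a dissecting microscope. EC50 calculated as 50% settlement inhibition relative to the seawater control.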

[3] = system: Pseudoalteromonas haloplanktis; experiment: Antibacterial activity against Pseudoalteromonas haloplanktis after 24 hrs by microtiter broth dilution method; type: functional
Procedure, shortened: (§1)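 Marine bacteria at 2×10^8 cells/mL incubated with compound (0.5, 1, 2.5, 5, 10, 25, 50, 100 µg/mL) in Mueller Hinton broth supplemented with NaCl (15 g/L), 25 °C, 24 h, 96-well format. Six replicates per treatment alongside a seawater control. MIC read against the seawater control by microtiter broth dilution.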

[4] = system: Aliivibrio fischeri; experiment: Antibacterial activity against Vibrio fischeri ATCC 7744 after 24 hrs by microtiter broth dilution method; type: functional; procedure, shortened: as §1
[5] = system: Cobetia marina; experiment: Antibacterial activity against Cobetia marina ATCC 25374 after 24 hrs by microtiter broth dilution method; type: functional; procedure, shortened: as §1
[6] = system: Marinobacterium stanieri; experiment: Antibacterial activity against Marinobacterium stanieri ATCC 27130 after 24 hrs by microtiter broth dilution method; type: functional; procedure, shortened: as §1
[7] = Amphibalanus amphitrite, 24 h, read-out: EC50
[8] = Pseudoalteromonas haloplanktis, 24 h, read-out: MIC
[9] = Aliivibrio fischeri, ATCC 7744, 24 h, read-out: MIC
[10] = Cobetia marina, ATCC 25374, 24 h, read-out: MIC
[11] = Marinobacterium stanieri, ATCC 27130, 24 h, read-out: MIC

Row | Structure (SMILES) | LC50 at 24 h [1] | EC50 [2, 7] | MIC [3, 8] | MIC [4, 9] | MIC [5, 10] | MIC [6, 11] | MIC [3] | MIC [4] | MIC [5] | MIC [6] | EC50 [2]
1 | COc1cc(C)c(O)c(C/C=C(\C)CC(=O)/C=C(/C)CCCC(C)C(=O)C(O)C=C(C)C)c1 (stereo not given) | 5 µg/mL (≈ 10.9 µM) | 1 µg/mL (≈ 2.19 µM) | 1 µg/mL (≈ 2.19 µM) | 0.5 µg/mL (≈ 1.09 µM) | 0.5 µg/mL (≈ 1.09 µM) | 1 µg/mL (≈ 2.19 µM) |  |  |  |  | 
2 | COc1cc(C)c2c(c1)C=CC(C)(CC(=O)/C=C(\C)CCCC(C)[C@@H](O)C(=O)C=C(C)C)O2 (stereo not given in full) | > 100 µg/mL | > 100 µg/mL | > 100 µg/mL | > 100 µg/mL | > 100 µg/mL | > 100 µg/mL |  |  |  |  | 
3 | COc1cc(C)c(O)c(C/C=C(\C)CC(=O)/C=C(/C)CCCC(C)C(O)C(=O)C=C(C)C)c1 (stereo not given) | > 100 µg/mL | > 100 µg/mL | > 100 µg/mL | > 100 µg/mL | > 100 µg/mL | > 100 µg/mL |  |  |  |  | 
4 | COc1cc(C)c(O)c(C/C=C(\C)CC(O)/C=C(\C)CCCC(C)C(=O)C(O)C=C(C)C)c1 (stereo not given) | 10 µg/mL (≈ 21.8 µM) | 5 µg/mL (≈ 10.9 µM) | 1 µg/mL (≈ 2.18 µM) | 0.5 µg/mL (≈ 1.09 µM) | 1 µg/mL (≈ 2.18 µM) | 1 µg/mL (≈ 2.18 µM) |  |  |  |  | 
5 | COc1cc(C)c(O)c(C/C=C(\C)CC(=O)/C=C(\C)CCCC(C)C(=O)C(O)C=C(C)C)c1 (stereo in doubt; 3) | > 100 µg/mL |  |  |  |  |  | 10 µg/mL (≈ 21.9 µM) | 5 µg/mL (≈ 10.9 µM) | 5 µg/mL (≈ 10.9 µM) | 5 µg/mL (≈ 10.9 µM) | 
6 | COc1cc(C)c(O)c(C/C=C(\C)CC(=O)/C=C(\C)CCCC(C)C(=O)C(O)C=C(C)C)c1 (stereo in doubt; 4) |  | > 100 µg/mL |  |  |  |  | >100 µg/mL | >100 µg/mL | >100 µg/mL | >100 µg/mL | 
7 | COc1cc(C)c(O)c(C/C=C(\C)CC(=O)/C=C(\C)CCCC(C)C(O)C(=O)C=C(C)C)c1 (stereo in doubt; 8) | > 100 µg/mL |  |  |  |  |  | 10 µg/mL (≈ 21.9 µM) | 25 µg/mL (≈ 54.7 µM) | 10 µg/mL (≈ 21.9 µM) | 10 µg/mL (≈ 21.9 µM) | > 100 µg/mL
8 | COc1cc(C)c(O)c(C/C=C(\C)CC(=O)/C=C(\C)CCCC(C)C(O)C(=O)C=C(C)C)c1 (stereo in doubt; 9) |  |  |  |  |  |  | 1 µg/mL (≈ 2.19 µM) | 2.5 µg/mL (≈ 5.47 µM) | 2.5 µg/mL (≈ 5.47 µM) | 1 µg/mL (≈ 2.19 µM) | 4 µg/mL (≈ 8.76 µM)
